# Cneo AK release: causes C. neoformans cell lysis; lysis activity, % at 15 µM; hit rate 0.2% among 360,000; adenylate kinase release luminescence, 4 h; normalised: neutral wells 0, clomiphene wells 100;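 active = mean lysis activity across replicates of at least 80%, whatever share of replicates individually reach that level; inactive = mean lysis activity below 80%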
#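 Schedule: static 4 h at 37 °C with compound, 1 h detection; system: C. neoformans cells; benchmarks: Clomiphene as positive control; buffer or medium: fresh YPD medium; measure: luminescence rise reflecting yeast cell lysis; measured by: luminescent adenylate kinase detection reagent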
# miR-122 sensor: blocks miR-122 activity in Huh7 sensor cells | Huh7 miR-122 Renilla luciferase sensor, 48 h; neutral wells = 0, positive control = 100 | activation (reporter increase), % at 12.5 µM | hit rate 0.3% among 340,000;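 active = mean replicate activation score at least 90 and every replicate individually at or above 90; inconclusive = only one of the two criteria met; inactive = neither criterion met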;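 also: higher luciferase means less miR-122 activity so hits act as miR-122 inhibitors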
# E-selectin induc: induces E-selectin expression in human endothelial cells; P16581; HUVEC E-selectin immunofluorescence imaging; normalized: neutral wells 0, TNF-alpha wells 100; activation, % at 7.58 µM; hit rate 0.37% among 260,000; AID 686992;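 active = mean E-selectin-positive cell signal at least 10% of the positive control, reached in at least 60% of replicates, without over 20% cell loss; inconclusive = no rule given, readout overlaps actives, possibly toxicity-flagged; inactive = the rest, including those meeting only one limit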
# Target sequence (P16581 whole entry, looked up): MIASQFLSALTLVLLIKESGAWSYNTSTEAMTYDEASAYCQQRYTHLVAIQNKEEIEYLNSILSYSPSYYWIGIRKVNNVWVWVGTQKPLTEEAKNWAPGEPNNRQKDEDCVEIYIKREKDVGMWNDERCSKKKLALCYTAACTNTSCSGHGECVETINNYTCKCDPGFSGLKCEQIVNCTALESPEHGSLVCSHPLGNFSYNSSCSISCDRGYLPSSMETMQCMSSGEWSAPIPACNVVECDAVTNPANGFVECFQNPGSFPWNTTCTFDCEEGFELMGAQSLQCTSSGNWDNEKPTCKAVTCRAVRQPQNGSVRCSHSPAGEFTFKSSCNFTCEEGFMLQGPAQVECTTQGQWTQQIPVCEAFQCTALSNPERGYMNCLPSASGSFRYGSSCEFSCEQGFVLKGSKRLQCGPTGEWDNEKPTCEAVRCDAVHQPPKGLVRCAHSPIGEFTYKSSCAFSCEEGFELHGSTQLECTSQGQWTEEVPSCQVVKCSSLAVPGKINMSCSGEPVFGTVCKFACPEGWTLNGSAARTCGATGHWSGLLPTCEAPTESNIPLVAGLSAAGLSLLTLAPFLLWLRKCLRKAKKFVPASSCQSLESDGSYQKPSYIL
#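 Assay system: HUVEC, human umbilical vein endothelial cells / Amount: 3,000 HUVEC/well / Controls: TNF-alpha positive control, DMSO neutral control / Compound dosing: single concentration / Medium: EGM-2 over gelatin coat / Evaluation: percent E-selectin-positive cells / Signal: immunofluorescence imaging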
# Ecoli rRNA inh: inhibitors of bacterial rRNA selective over humanized ribosomes; E. coli WT GFP vs humanized-ribosome RFP mutants, fluorescence, 24 h; hits give low values; DMSO median 0, no signal -100; GFP signal change (wild-type ribosome), % (test concentration not listed); hit rate 1.6% among 350,000; AID 720706;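 active = significant combined selectivity score with lowered wild-type GFP, culture density cut under 30%, mutant RFP and density less affected; inactive = any of these conditions unmet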
# DENV2 CPE rescue: inhibitors of DENV2 cytopathic effect. DENV2-infected cells, cytopathic effect rescue, plate reader. CPE inhibition, % at 9.99 µM. hit rate 1.7% among 350,000; in the data active = CPE inhibition above about 20%, passing the limit was not always enough; inconclusive = no clear call, values can overlap the other calls; tested in BHK-21 cells;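 also: 0% = median of neutral control wells and 100% = median of positive control wells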
# * = called active by the depositor; ? = inconclusive; nt = not tested or not shown; [ ] = remark or other dose. Only some compounds are listed: those with a hit (about 3.1% of all), similar ones and a draw of the others.
SMILES,Cneo AK release,miR-122 sensor,E-selectin induc,Ecoli rRNA inh,DENV2 CPE rescue
O=C(N/N=C/c1ccccc1Cl)c1n[nH]c2c1CCCC2,nt,nt,0,18,6
Cc1noc(C)c1NC(=O)Nc1ccc2c(c1)C(=O)N([C@@H](C)CO)C[C@H](C)[C@@H](CN(C)C(=O)NC1CCCCC1)OCCCC[C@H](C)O2,5,-1[16.7 µM],0,-4,21*
COc1ccccc1-c1ccc(SCc2ccccc2)nn1,nt,nt,nt,-33*,-1
COc1cccc(Nc2c(F)c(F)c(F)c(F)c2C(=O)O)c1,-1,-1,nt,nt,nt
CC(Sc1ccccc1)C(=O)NCC(c1ccco1)N1CCCCC1 (stereo not drawn),-5,nt,nt,6,107*
C[C@@H]1CN([C@@H](C)CO)C(=O)c2cccc(NS(=O)(=O)c3ccc(F)cc3)c2O[C@@H]1CN(C)S(=O)(=O)c1ccccc1,-2,-13[16.7 µM],0,-1,0
CCC(=O)Nc1ccc2c(c1)C(=O)N(C)[C@H]1CC[C@@H](CC(=O)N3CCc4ccccc4C3)O[C@H]1CO2,nt,2[16.7 µM],0,-3,nt
C[C@@H]1CCCCO[C@H](CN(C)C(=O)CCCN(C)C)[C@@H](C)CN([C@H](C)CO)C(=O)c2cc(NC(=O)CCC(F)(F)F)ccc2O1,0,-4[16.7 µM],0,2,nt
CCCC(=O)N1CC2(CCN(C(=O)Nc3cccc(F)c3)CC2)c2c(n(C)c3cc(OC)ccc23)[C@@H]1CO,nt,nt,0,-5,13
O=C(NC(=S)Nc1ccc(S(=O)(=O)Nc2nccs2)cc1)c1ccccc1F,nt,23,0,-22*,6
CCN(CC)S(=O)(=O)c1cccc(NC(=O)COc2ccc(F)cc2Br)c1,nt,nt,-4,-27*,nt
Cc1cc(N/C=C/C(=O)c2cccs2)ccc1F,-2,27,nt,7,-5
COc1ccc2c3c(n(C)c2c1)[C@@H](CO)N(Cc1cccnc1)CC31CN(Cc2cccnc2)C1,nt,nt,nt,-3,nt
CNC[C@@H]1OCCCC[C@@H](C)Oc2ccc(NC(=O)CCCN(C)C)cc2C(=O)N([C@H](C)CO)C[C@@H]1C,nt,1[16.7 µM],0,1,nt
CO[C@@H]1CN(C)C(=O)c2ccc(NC(C)=O)cc2OC[C@@H](C)N(C(=O)CN2CCOCC2)C[C@@H]1C,1,-1[16.7 µM],0,-1,28*
Cn1c(=O)c([N+](=O)[O-])c(NCc2ccccc2Cl)c2ccccc21,nt,nt,0,-29*,0
COc1cc(NS(=O)(=O)c2ccc(-n3cccn3)cc2)cc(OC)c1,2,95*,nt,nt,nt
O=C(NC[C@H]1[C@H](c2ccccc2)[C@@H](CO)N1Cc1cccnc1)c1ccccn1,75,58[16.7 µM],0,-3,38*
C[C@H]1O[C@H](O[C@H]2[C@H](O[C@@H]3CC[C@@]4(C)C(CC[C@]5(C)C4CC=C4[C@@H]6CC(C)(C)CC[C@]6(C(=O)O[C@@H]6O[C@H](CO)[C@@H](O)[C@H](O)[C@H]6O)CC[C@]45C)C3(C)C)O[C@H](C(=O)O)[C@@H](O)[C@@H]2O)[C@@H](O)[C@@H](O)[C@@H]1O (stereo partly drawn),-1,0,nt,nt,109*
O=C1OC(OC2CCCCC2)(c2ccccc2)c2ccccc21 (stereo not drawn),2,-3,nt,-22*,nt
O=C(Nc1nnc(C2=COCCO2)o1)c1ccc(Cc2ccccc2)cc1,nt,nt,1,-46*,-6
COc1ccc2c3c(n(C)c2c1)[C@@H](CO)N(Cc1ccncc1)CC31CN(C(=O)C2CCCC2)C1,nt,nt,0,-4,-12
CS(=O)(=O)NCCSCc1ccccc1,0,-3,nt,nt,nt
O=C1N2CCCCC1(Sc1ccccc1)CCC2 (stereo not drawn),nt,nt,0,0,11
CCCNC(=O)N1CCC2(CC1)CN(C(C)=O)[C@@H](CO)c1c2c2ccc(OC)cc2n1C,nt,nt,nt,-3,nt
SMILES,Cneo AK release,miR-122 sensor,E-selectin induc,Ecoli rRNA inh,DENV2 CPE rescue
COc1ccc(CN(CC2CCC(C(=O)O)CC2)C(=S)Nc2ccc(C)c(Cl)c2)cc1 (stereo not drawn),-2,0,nt,-33*,-6
COc1ccc(-n2nc([N+](=O)[O-])c(=NCc3ccc4c(c3)OCO4)n2O)cc1,0,0,nt,11,32*
OCCCc1cn(-c2ccccc2)c2ccccc12,nt,nt,nt,-39*,-5
CC(=O)/C(C#N)=C1\NC(=O)C(Cc2ccccc2)S1 (stereo not drawn),-1,2,nt,nt,nt
c1ccc2c(c1)ccc1nnnn12,2,168*,-1,4,-2
C=C1C[C@H](O[C@@H]2O[C@H](CO)[C@@H](O)[C@H](O)[C@H]2O)[C@@H]2[C@H](OC(=O)[C@H]2C)[C@H]2[C@H](C)[C@H](O)C[C@@H]12,8,nt,0,5,55*
COc1ccc(NC(=O)N(C)C[C@@H]2Oc3ccc(NC(=O)CCCCCC(=O)Nc4ccccc4N)cc3CC(=O)N([C@H](C)CO)C[C@@H]2C)cc1,-5,5[16.7 µM],14,1,-6
O=C(O)C[C@H]1C=C[C@H](NC(=O)c2ccccc2F)[C@H](CO)O1,nt,nt,0,3,nt
CO[C@@H]1CN(C)C(=O)c2ccc(NC(=O)Nc3c(C)noc3C)cc2OC[C@H](C)N(CCC(F)(F)F)C[C@H]1C,nt,nt,0,-2,37*
COc1ccc([C@@H]2CC=C(C(=O)O)[C@H](c3ccc(F)cc3)N2S(=O)(=O)c2ccc(Cl)cc2)cc1,-2,0,0,-18*,4
CO[C@H]1CN(C)C(=O)c2ccc(NC(=O)CC(F)(F)F)cc2OC[C@H](C)N(C(=O)C2CCOCC2)C[C@H]1C,nt,nt,0,0,24*
CCC(=O)N(C)C[C@H]1Oc2cc(C#CC(C)(C)O)ccc2S(=O)(=O)N([C@H](C)CO)C[C@@H]1C,101*,0[16.7 µM],0,1,-2
Cn1c(=O)c2c(nc(N3CCOCC3)n2CCc2ccccc2)n(C)c1=O,1,1,0,17,-1
Cc1ccc(S(=O)(=O)N2CC[C@@H]3[C@H]2c2cc(Br)ccc2N[C@@H]3CO)cc1,9,1[16.7 µM],0,-11,11
COC(=O)C[C@@H]1CC[C@@H]2[C@H](COc3ccc(NC(=O)c4cccs4)cc3C(=O)N2C)O1,0,-12[16.7 µM],0,1,16
C#CCOCCOCCOCCNc1nc(N2CCOCC2)nc(N2CCN(C(=O)[C@H](CCCN=C(N)N)n3cc(C(N)[C@@H](C)CC)nn3)CC2)n1 (stereo partly drawn),1,-1,0,7,119*
CC(=O)N(C)C[C@H]1Oc2cc(-c3cccnc3)ccc2S(=O)(=O)N([C@@H](C)CO)C[C@@H]1C,2,0[16.7 µM],0,-1,-2
Cc1nnn(C23CC4CC(CC(CC(=O)Nc5cccc(F)c5)(C4)C2)C3)n1,nt,-2,0,-8,5
O=C(Nc1ccccc1)N1CCCCN2[C@H](CO)[C@H](c3ccc(Br)cc3)[C@H]2C1,1,-9[16.7 µM],0,-1,32*
COC(=O)COc1ccc2c(c1)O/C(=C\c1cccc([N+](=O)[O-])c1)C2=O,2,-4,0,3,-6
CSc1ccc(/C=C/c2ccc3cccc(O)c3n2)cc1,nt,nt,nt,-30*,nt
O=C(NCC[C@@H]1CC[C@H](NC(=O)C2CCOCC2)[C@H](CO)O1)Nc1ccc(Cl)cc1,-2,nt,0,-8,-10

# Screening results: PubChem, Broad Institute
